Data set [1] in a line: Partition coefficient (logP). It counts as physicochemical. The note with it: octanol/water. In a few lines: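 Apparent partition coefficient (log Papp) measured as distribution between 1-octanol and potassium phosphate buffer (0.02 M, pH 7.2) by an adapted shake-flask method.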
Data set [2] deals with CCRF-CEM. As to the kind of experiment: Tested for cytotoxic concentration in CEM/TK- cell culture. The class given is functional. The note with it: Homo sapiens. In a few lines:
(§1)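 Viability of uninfected CEM-SS, MT-4 or CEM/TK− cells measured. CC50 is the concentration that reduces viability by 50%. Values are averages of at least three separate experiments, with variation below ±10%.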

The test system of data set [3] is CCRF-CEM. As to the kind of experiment: Tested for anti-HIV -1 Activity in CEM/TK- cell culture. The class given is functional, cell-based. The note with it: Homo sapiens. In a few lines:
(§2)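 HIV-1 replication assayed in human T4 lymphoblastoid CEM-SS or MT-4 cells, or thymidine kinase-deficient CEM (CEM/TK−) cells. EC50 is the concentration that inhibits HIV-1 replication by 50%. Values are averages of at least three separate experiments, with variation below ±10%.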

Data set [4] deals with CCRF-CEM. As to the kind of experiment: Tested for cytotoxic concentration in CEM-SS cell culture. It counts as functional. The note with it: Homo sapiens. In a few lines:
as §1

For data set [5], the system named is CCRF-CEM. As to the kind of experiment: Tested for anti-HIV -1 Activity in CEM-SS cell culture. It counts as functional, cell-based. The note with it: Homo sapiens. In a few lines: as §2
Data set [6] relates to MT4. As to the kind of experiment: Tested for cytotoxic concentration in MT-4 cell culture. It counts as functional. The note with it: Homo sapiens. In a few lines: as §1
For data set [7], the system named is MT4. As to the kind of experiment: Tested for anti-HIV -1 Activity in MT-4 cell culture. It counts as functional, cell-based. The settings on record: Homo sapiens. In a few lines: as §2
The test system of data set [8] is CCRF-CEM. As to the kind of experiment: Tested for cytotoxic activity in CEM/TK- cell culture. It counts as functional. The settings on record: Homo sapiens. In a few lines:
as §1

Data set [9] deals with CCRF-CEM. As to the kind of experiment: Tested for anti-HIV -1 activity in CEM/TK- cell culture. The class given is functional, cell-based. The settings on record: Homo sapiens. In a few lines: as §2
Data set [10] has as its system CCRF-CEM. As to the kind of experiment: Tested for cytotoxic activity in CEM-SS cell culture. The settings on record: Homo sapiens. It counts as functional. In a few lines:
as §1

For data set [11], the system named is CCRF-CEM. As to the kind of experiment: Tested for anti-HIV -1 activity in CEM-SS cell culture. The class given is functional, cell-based. The settings on record: Homo sapiens. In a few lines:
as §2

The subject of data set [12] is MT4. As to the kind of experiment: Tested for cytotoxic activity in MT-4 cell culture. The class given is functional. The settings on record: Homo sapiens. In a few lines: as §1
Data set [13] has as its system MT4. As to the kind of experiment: Tested for anti-HIV -1 activity in MT-4 cell culture. It counts as functional, cell-based. The settings on record: Homo sapiens. In a few lines: as §2
Data set [14] deals with CCRF-CEM. As to the kind of experiment: Tested for cytotoxic concentration in CEM/TK- cell culture,(Human). The class given is functional. In a few lines:
as §1

In data set [15] the test system is CCRF-CEM. As to the kind of experiment: Tested for anti-HIV -1 Activity in CEM/TK- cell culture,(Human). It counts as functional, cell-based. In a few lines:
as §2

Data set [16] concerns CCRF-CEM. As to the kind of experiment: Tested for anti-HIV -1 Activity in CEM-SS cell culture,(Human). It counts as functional, cell-based. In a few lines: as §2
The subject of data set [17] is MT4. As to the kind of experiment: Tested for cytotoxic concentration in MT-4 cell culture,(Human). The class given is functional. In a few lines:
as §1

The subject of data set [18] is MT4. As to the kind of experiment: Tested for anti-HIV -1 Activity in MT-4 cell culture,(Human). It counts as functional, cell-based. In a few lines:
as §2

Data set [19] deals with CCRF-CEM. As to the kind of experiment: Tested for cytotoxic concentration in CEM-SS cell culture,(Human). It counts as functional. In a few lines:
as §1

`Cc1cn(C2CC(N=[N+]=[N-])C(COP(=O)(OCCSC(=O)C(C)(C)C)Oc3ccc(C[C@H](NC(=O)OC(C)(C)C)C(=O)OC(C)(C)C)cc3)O2)c(=O)[nH]c1=O` (some centres undefined): the log partition coefficient (logP) in [1] (read-out: logP) is 4.29. The CC50 in the data set on CCRF-CEM [2], in the data set on CCRF-CEM [4] and in the data set with MT4 [6] was above 1000 nM each time. In addition, the concentration giving a half-maximal response (EC50) with CCRF-CEM [3] came to 900 nM; in the data set on CCRF-CEM [5] it was 34 nM; in the data set with MT4 [7] it was 250 nM.

Take `COC(=O)[C@H](Cc1ccc(OP(=O)(OCCSC(=O)C(C)(C)C)OCC2OC(n3cc(C)c(=O)[nH]c3=O)CC2N=[N+]=[N-])cc1)NC(=O)OC(C)(C)C` (some centres undefined): the logP in [1] (read-out: logP) came to 3.48. In addition, the half-maximal cytotoxic concentration (CC50) with CCRF-CEM [2], in the data set with CCRF-CEM [4] and in the data set with MT4 [6] was above 10000 nM throughout. The EC50 in the data set with CCRF-CEM [3] was 2300 nM; in the data set with CCRF-CEM [5], 1 nM; with MT4 [7], 33 nM.

As to `Cc1cn(C2CC(N=[N+]=[N-])C(COP(=O)(OCCSC(=O)C(C)(C)C)OCCSC(=O)C(C)(C)C)O2)c(=O)[nH]c1=O` (centres undefined), in [1] (read-out: logP), the logP was found to be 3.73. Moreover, the half-maximal cytotoxic concentration (CC50) in the data set on CCRF-CEM [2], in the data set on CCRF-CEM [4] and with MT4 [6] was above 10000 nM throughout. Also, the concentration for a half-maximal effect (EC50) in the data set on CCRF-CEM [3] came out at 450 nM; with CCRF-CEM [5] it was 15 nM.

For the molecule `COC(=O)[C@@H](N)Cc1ccc(OP(=O)(OCCSC(=O)C(C)(C)C)OCC2OC(n3cc(C)c(=O)[nH]c3=O)CC2N=[N+]=[N-])cc1` (some centres undefined), the lipophilicity (logP) in [1] was determined as 2.25. Also, the CC50 in the data set with CCRF-CEM [8] was above 100000 nM; with CCRF-CEM [10], above 100000 nM; with MT4 [12], above 10000 nM. The concentration for a half-maximal effect (EC50) amounted to 1800 nM with CCRF-CEM [9], 2 nM with CCRF-CEM [11] and 37 nM in the data set on MT4 [13].

`Cc1cn([C@H]2C[C@H](N=[N+]=[N-])[C@@H](CO)O2)c(=O)[nH]c1=O` [ZIDOVUDINE]: in data set [1] (read-out: logP), the logP amounted to 0.06. For the same molecule, the results for the CC50 in the data set on CCRF-CEM [2], in the data set with CCRF-CEM [4] and with MT4 [6] were above 100000 nM, above 1000 nM and above 1000 nM, respectively. Further, the concentration giving a half-maximal response (EC50) with CCRF-CEM [3] is above 100000 nM; in the data set on CCRF-CEM [5] it was 3 nM; in the data set with MT4 [7] it was 15 nM.

On to `Cc1cn(C2CC(N=[N+]=[N-])C(COP(=O)(OCCSC(=O)C(C)(C)C)Oc3ccc(C[C@H](N)C(=O)OC(C)(C)C)cc3)O2)c(=O)[nH]c1=O` (some centres undefined), for which the lipophilicity (logP) in data set [1] (read-out: logP) is 2.9. The CC50 in the data set with CCRF-CEM [2], in the data set on CCRF-CEM [4] and with MT4 [6] was above 10000 nM throughout. The EC50 in the data set on CCRF-CEM [3] is 2700 nM; in the data set with CCRF-CEM [5], 4 nM; with MT4 [7], 42 nM.

For the molecule `Cc1cn([C@H]2C[C@H](N=[N+]=[N-])[C@@H](COP(=O)(OCCSC(=O)C(C)(C)C)Oc3ccccc3)O2)c(=O)[nH]c1=O` (some centres undefined), in [1], the logP stood at 3.46. Moreover, the cytotoxic concentration (CC50) in the data set with CCRF-CEM [14] and with MT4 [17] was above 10000 nM in each case. Further, the EC50 in the data set with CCRF-CEM [15] was found to be 3500 nM; in the data set with CCRF-CEM [16], 2 nM; in the data set on MT4 [18], 70 nM.

Regarding `Cc1cn(C2CC(N=[N+]=[N-])C(COP(=O)(OCCSC(=O)C(C)(C)C)Oc3ccc(C[C@H](N)C(=O)O)cc3)O2)c(=O)[nH]c1=O` (some centres undefined), in data set [1] (read-out: logP), the logP worked out at 0.24. The cytotoxic concentration (CC50) with CCRF-CEM [14] was above 100000 nM; in the data set on CCRF-CEM [19], above 100000 nM; in the data set with MT4 [17] it was above 10000 nM. Besides, the EC50 with CCRF-CEM [15] was 29000 nM; in the data set on CCRF-CEM [16], 6 nM; in the data set with MT4 [18] it was 75 nM.

The record behind these values is ChEMBL document CHEMBL1133117, “S-Acyl-2-thioethyl aryl phosphotriester derivatives as mononucleotide prodrugs” (J Med Chem, 2000).
